How the values were obtained:
Cathepsin G = biological target: T1, Cathepsin G (Homo sapiens, UniProt P08311); experiment: Binding affinity towards cathepsin G
T1 sequence (P08311 whole entry): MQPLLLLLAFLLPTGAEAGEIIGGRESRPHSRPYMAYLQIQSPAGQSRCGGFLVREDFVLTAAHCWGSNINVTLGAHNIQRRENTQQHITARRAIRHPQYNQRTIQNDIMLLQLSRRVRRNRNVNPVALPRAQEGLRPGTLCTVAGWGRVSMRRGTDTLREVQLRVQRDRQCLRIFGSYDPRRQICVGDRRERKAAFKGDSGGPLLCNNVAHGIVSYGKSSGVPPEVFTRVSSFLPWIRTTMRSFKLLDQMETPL

Serine protease 1 = Serine protease 1 (Homo sapiens, UniProt P07477); experiment: Binding affinity towards trypsin
Serine protease 1, sequence (P07477 whole entry): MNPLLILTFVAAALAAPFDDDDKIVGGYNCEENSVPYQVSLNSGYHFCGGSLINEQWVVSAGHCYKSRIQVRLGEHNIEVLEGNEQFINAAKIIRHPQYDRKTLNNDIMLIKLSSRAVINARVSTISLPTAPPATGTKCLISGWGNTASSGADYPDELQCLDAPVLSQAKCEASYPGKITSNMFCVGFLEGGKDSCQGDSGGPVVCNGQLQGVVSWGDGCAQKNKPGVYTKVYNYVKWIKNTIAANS

Neutrophil elastase = biological target: T2, Neutrophil elastase (Homo sapiens, UniProt P08246); experiment: Inhibition of human neutrophil elastase-catalyzed hydrolysis of the synthetic substrate MeO-Suc-Ala-Ala-Pro-Val-pNa
T2 sequence (P08246 whole entry): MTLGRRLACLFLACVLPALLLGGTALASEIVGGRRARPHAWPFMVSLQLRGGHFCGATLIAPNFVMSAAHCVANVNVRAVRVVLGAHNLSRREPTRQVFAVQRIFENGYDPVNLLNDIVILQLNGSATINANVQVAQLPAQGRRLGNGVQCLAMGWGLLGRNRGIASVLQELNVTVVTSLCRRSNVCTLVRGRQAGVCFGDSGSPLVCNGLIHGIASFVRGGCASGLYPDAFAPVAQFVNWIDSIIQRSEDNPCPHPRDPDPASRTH

[1] = Percentage reduction in erythrocytes following elastase challenge/treatment.; format: functional; set-up: concentration or dose not given beside the values
Procedure, shortened: (§1)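 Male Syrian hamsters (90–110 g), anaesthetised with brevital sodium (30 mg/kg ip), received intratracheal HNE (400 μg in 0.01 M PBS). Test agent was given intratracheally, either admixed with the enzyme or predosed (shortest interval 6 h). Dose interval is the longest with significant lesion inhibition. At 24 h, wet lung weight/body weight and lavage red/white cells (Coulter) were measured. Results are % reduction scaled between the HNE and saline controls (p = 0.05).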

Chymotrypsinogen A = Chymotrypsinogen A (Bos taurus, UniProt P00766); experiment: Binding affinity towards chymotrypsin
[2] = biological target: T3, Angiotensin-converting enzyme (Rattus norvegicus, UniProt P47820); experiment: Biological activity was measured against Angiotensin I converting enzyme
T3 sequence (P47820 whole entry): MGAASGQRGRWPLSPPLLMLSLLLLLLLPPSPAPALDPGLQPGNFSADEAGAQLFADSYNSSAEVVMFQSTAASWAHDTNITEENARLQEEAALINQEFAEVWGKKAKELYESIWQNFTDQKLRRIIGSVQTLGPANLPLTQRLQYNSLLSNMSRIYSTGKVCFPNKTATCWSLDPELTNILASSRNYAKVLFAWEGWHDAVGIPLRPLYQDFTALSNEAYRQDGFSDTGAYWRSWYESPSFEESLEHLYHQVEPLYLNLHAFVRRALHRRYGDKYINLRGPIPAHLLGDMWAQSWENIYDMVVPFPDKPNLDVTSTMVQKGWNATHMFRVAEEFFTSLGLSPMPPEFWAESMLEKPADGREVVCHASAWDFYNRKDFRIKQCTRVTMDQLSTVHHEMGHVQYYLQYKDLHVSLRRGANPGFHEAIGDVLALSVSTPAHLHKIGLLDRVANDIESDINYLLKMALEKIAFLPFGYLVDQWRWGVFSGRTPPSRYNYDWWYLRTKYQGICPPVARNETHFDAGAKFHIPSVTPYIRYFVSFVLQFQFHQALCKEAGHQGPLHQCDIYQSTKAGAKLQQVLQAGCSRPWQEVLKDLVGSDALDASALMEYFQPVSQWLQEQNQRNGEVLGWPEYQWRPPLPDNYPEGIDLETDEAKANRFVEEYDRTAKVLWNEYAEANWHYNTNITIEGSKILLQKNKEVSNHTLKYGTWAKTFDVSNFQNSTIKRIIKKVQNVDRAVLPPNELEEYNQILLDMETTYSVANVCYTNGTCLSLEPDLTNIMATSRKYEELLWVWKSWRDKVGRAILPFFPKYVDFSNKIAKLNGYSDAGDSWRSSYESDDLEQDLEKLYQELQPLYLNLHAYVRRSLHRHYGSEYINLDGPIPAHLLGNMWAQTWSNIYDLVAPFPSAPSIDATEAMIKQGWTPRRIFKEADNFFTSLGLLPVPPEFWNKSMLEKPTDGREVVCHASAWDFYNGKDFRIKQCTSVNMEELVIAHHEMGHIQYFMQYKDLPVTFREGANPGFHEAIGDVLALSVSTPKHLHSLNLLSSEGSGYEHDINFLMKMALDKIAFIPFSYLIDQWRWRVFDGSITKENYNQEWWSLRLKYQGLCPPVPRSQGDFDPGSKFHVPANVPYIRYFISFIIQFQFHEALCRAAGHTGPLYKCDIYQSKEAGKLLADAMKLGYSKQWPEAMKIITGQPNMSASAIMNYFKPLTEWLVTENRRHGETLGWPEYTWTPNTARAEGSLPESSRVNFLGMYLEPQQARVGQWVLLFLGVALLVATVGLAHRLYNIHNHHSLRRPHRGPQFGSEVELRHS

[3] = biological target: T4, Neutrophil elastase (Homo sapiens) (UniProt P08246); conditions: Lung
T4 sequence (whole entry): T2 sequence (P08246 whole entry)

Papain = biological target: T5, Papain (Carica papaya, UniProt P00784); experiment: Binding affinity towards papain
T5 sequence (P00784 whole entry): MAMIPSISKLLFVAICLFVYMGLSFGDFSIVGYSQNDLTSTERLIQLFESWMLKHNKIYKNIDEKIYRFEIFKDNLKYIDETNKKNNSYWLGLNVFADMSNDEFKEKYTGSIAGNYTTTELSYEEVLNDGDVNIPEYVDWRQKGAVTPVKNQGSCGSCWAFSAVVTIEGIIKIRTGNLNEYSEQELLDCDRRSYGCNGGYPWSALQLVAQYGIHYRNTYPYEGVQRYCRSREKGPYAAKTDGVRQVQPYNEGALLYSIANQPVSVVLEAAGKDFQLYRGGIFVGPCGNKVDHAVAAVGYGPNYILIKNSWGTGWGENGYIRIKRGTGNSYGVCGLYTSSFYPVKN

Prothrombin = Prothrombin (Homo sapiens, UniProt P00734); experiment: Binding affinity towards thrombin
[4] = Percent reduction in leukocytes following elastase challenge/treatment.; format: functional; set-up: concentration or dose not given beside the values; procedure, shortened: as §1

For `CC(C)[C@H](NC(=O)[C@@H]1CCCN1C(=O)[C@@H](NC(=O)c1ccc(C(=O)NS(=O)(=O)c2ccc(Cl)cc2)cc1)C(C)C)C(=O)c1nc2cc(C(N)=O)ccc2o1`, the Ki (Cathepsin G) was > 2000 µM, the Ki (Serine protease 1) was > 50 µM and the Ki (Neutrophil elastase) was 0.0002 µM. For the same molecule, the Reduction [1] was 64%, the Ki (Chymotrypsinogen A) was 92 µM and the Ki [2] was > 200 µM. The Lw/Bw [3] was 54, the Ki (Papain) was > 200 µM and the Ki (Prothrombin) was > 50 µM. It also gave a Reduction [4] of 53%.
